One may read the IC50 as the midpoint of a concentration-inhibition curve.

IC50 data for twelve compounds are collected here from ChEMBL document CHEMBL3085651, “Anti-cancer evaluation of carboxamides of furano-sesquiterpene carboxylic acids from the soft coral Sinularia kavarattiensis” (Bioorg Med Chem Lett, 2013).

The target in one assay is T1, Phospholipase A2 (Apis mellifera, UniProt P00630).
T1 sequence (P00630 whole entry): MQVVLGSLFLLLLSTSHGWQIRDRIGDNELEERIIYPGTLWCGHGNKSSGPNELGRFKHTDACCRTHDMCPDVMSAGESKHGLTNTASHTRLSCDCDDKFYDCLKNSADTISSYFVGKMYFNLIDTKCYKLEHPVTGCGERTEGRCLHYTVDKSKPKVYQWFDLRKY
Nature of the assay: Inhibition of bee venom phospholipase A2.

For the next assay, the system named is DU-145. Nature of the assay: Cytotoxicity against human DU145 cells assessed as cell viability after 48 hrs by MTT assay. The settings on record: DU-145, 48 h. It is filed as functional, cell-based. In short, it runs like this: (§1)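 DU145 and MCF-7 cells grown in MEM with non-essential amino acids, 1 mM sodium pyruvate, […] bovine insulin and 10% FBS at 37 °C, 5% CO2. Cells were seeded at 1 × 10^4 per well in 96-well plates and treated at varied concentrations for 48 h. MTT reduction was measured over 1 h, with DMSO-solubilized formazan read by absorbance. IC50 is mean ± SD, n = 3 independent experiments.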

In the next assay the test system is THP-1. Briefly: Cytotoxicity against human THP1 cells assessed as cell viability after 48 hrs by MTT assay. It is filed as functional, cell-based. The conditions noted are these: THP-1, 48 h. In short, it runs like this: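 THP-1 cells cultured in RPMI-1640 containing 2-mercaptoethanol and 10% FBS, humidified 5% CO2, 37 °C. They were seeded at 1 × 10^4 cells per well in 96-well plates and incubated with graded compound concentrations for 48 h. MTT was added for the final 1 h, and formazan was dissolved in DMSO for absorbance reading. IC50 is mean ± SD of three independent experiments.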
In general terms: Tetrazolium dyes change colour on reduction, which living cells bring about.

For the next assay, the system named is MCF7. Briefly: Cytotoxicity against human MCF7 cells assessed as cell viability after 48 hrs by MTT assay. Type of assay: functional, cell-based. The settings on record: MCF7, 48 h. In short, it runs like this:
as §1

A further assay deals with HeLa. Briefly: Cytotoxicity against human HeLa cells assessed as cell viability after 48 hrs by MTT assay. Type of assay: functional, cell-based. In short, it runs like this: (§2)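 A549 and HeLa cells grown in DMEM with non-essential amino acids and 10% FBS at 37 °C, 5% CO2. Subconfluent cells were trypsinized, plated at 1 × 10^4 cells per well in 96-well plates, and exposed to a range of concentrations for 48 h. MTT was added for 1 h, and formazan was dissolved in DMSO and read by absorbance. IC50 is mean ± SD of three independent experiments.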

A further assay has as its system A549. Briefly: Cytotoxicity against human A549 cells assessed as cell viability after 48 hrs by MTT assay. It is filed as functional, cell-based. The conditions noted are these: A549, 48 h. In short, it runs like this: as §2

Turning to `C=C/C(C)=C\CC/C(C)=C/c1cc(C(=O)O)co1`, the 50% inhibitory concentration (IC50) amounted to 500 µM at Phospholipase A2; 60.1 µM in the assay on DU-145; 56.6 µM in the assay on THP-1; 61.9 µM in the assay on MCF7; 81 µM in the assay on HeLa; 89.3 µM in the assay with A549.

As to `C=C/C(C)=C/CC/C(C)=C/c1cc(C(=O)O)co1`, the half-maximal inhibitory concentration (IC50) with DU-145 worked out at 38.9 µM; in the assay on THP-1, 39.8 µM; in the assay with MCF7, 74.5 µM; in the assay with HeLa it was 80.4 µM; in the assay with A549, 89.7 µM.

`C=C/C(C)=C\CC/C(C)=C/c1cc(C(=O)OC)co1`: the IC50 in the assay with DU-145 amounted to 59.3 µM; with THP-1, 51.4 µM; in the assay with MCF7, 75.4 µM; in the assay on HeLa, 59.4 µM; with A549, 89.6 µM.

Turning to `C=C/C(C)=C/CC/C(C)=C/c1cc(C(=O)OC)co1`, the half-inhibitory concentration (IC50) with DU-145 is 25.1 µM; with THP-1, 25.8 µM; in the assay with MCF7 it was 28.9 µM; in the assay on HeLa, 35.5 µM; with A549, 28.6 µM.

In the case of `C=C/C(C)=C\CC/C(C)=C/c1cc(C(=O)N2CCN(C)CC2)co1`, the IC50 in the assay on DU-145 was determined as 24.1 µM; with THP-1, 20.8 µM; in the assay on MCF7, 27.9 µM; with HeLa, 30.5 µM; with A549, 23.6 µM.

For `C=C/C(C)=C\CC/C(C)=C/c1cc(C(=O)N2CCN(CC)CC2)co1`, the half-maximal inhibitory concentration (IC50) in the assay on DU-145 was 20.4 µM; with THP-1 it was 26.5 µM; in the assay on MCF7, 30.3 µM; in the assay with HeLa it was 35.9 µM; in the assay with A549, 27.9 µM.

With `C=C/C(C)=C\CC/C(C)=C/c1cc(C(=O)N2CCN(c3ccccc3)CC2)co1`, the IC50 in the assay with DU-145 is 30.3 µM; in the assay on THP-1 it was 28.6 µM; in the assay on MCF7 it was 39.8 µM; with HeLa, 32.1 µM; in the assay with A549, 28.3 µM.

Turning to `C=C/C(C)=C\CC/C(C)=C/c1cc(C(=O)N2CCN(Cc3ccccc3)CC2)co1`, the IC50 in the assay on DU-145 turned out to be 45.3 µM; in the assay on THP-1 it was 50.9 µM; in the assay on MCF7, 53.7 µM; in the assay on HeLa it was 59.4 µM; in the assay on A549, 50.7 µM.

In the case of `C=C/C(C)=C\CC/C(C)=C/c1cc(C(=O)N2CCN(Cc3ccc4c(c3)OCO4)CC2)co1`, the IC50 in the assay on DU-145 was 17.9 µM; in the assay on THP-1, 15.9 µM; in the assay on MCF7 it was 50.8 µM; with HeLa it was 44.2 µM; in the assay on A549 it was 45.5 µM.

For `C=C/C(C)=C\CC/C(C)=C/c1cc(C(=O)N2CCN(C(c3ccccc3)c3ccccc3)CC2)co1`, the IC50 was 16.8 µM with DU-145; 17.8 µM with THP-1; 26.7 µM with MCF7; 28.5 µM with HeLa; 24.6 µM in the assay with A549.

With `C=C/C(C)=C\CC/C(C)=C/c1cc(C(=O)Nc2ccc(C)cc2)co1`, the IC50 in the assay on DU-145 was found to be 56.5 µM; in the assay on THP-1, 60.4 µM; with MCF7 it was 65.3 µM; in the assay on HeLa it was 59.5 µM; with A549, 63.2 µM.

On to `C=C/C(C)=C\CC/C(C)=C/c1cc(C(=O)NCCCNC(=O)c2coc(/C=C(\C)CC/C=C(/C)C=C)c2)co1`, for which the half-maximal inhibitory concentration (IC50) in the assay with DU-145 was 41.3 µM; with THP-1 it was 59 µM; in the assay with MCF7, 57.7 µM; with HeLa, 73.4 µM; in the assay on A549, 69.7 µM.
